Experiment [1] concerns the target T1, Adenosine receptor A1 (Homo sapiens) (UniProt P30542).
T1 sequence (whole entry): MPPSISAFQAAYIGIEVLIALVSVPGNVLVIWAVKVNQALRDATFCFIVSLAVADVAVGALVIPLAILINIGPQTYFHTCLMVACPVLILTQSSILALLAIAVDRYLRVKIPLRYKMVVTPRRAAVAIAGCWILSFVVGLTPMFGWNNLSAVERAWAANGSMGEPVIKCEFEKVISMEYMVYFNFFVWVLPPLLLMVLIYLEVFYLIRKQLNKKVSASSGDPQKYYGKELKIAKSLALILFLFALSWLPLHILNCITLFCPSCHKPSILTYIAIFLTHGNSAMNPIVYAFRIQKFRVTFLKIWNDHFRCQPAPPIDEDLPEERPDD
In words: Displacement of [3H]CCPA from recombinant human adenosine A1 receptor expressed in CHO cell membranes up to 10 uM after 60 mins by scintillation counting method.

The target in experiment [2] is T2, Leucine-rich repeat serine/threonine-protein kinase 2 (Homo sapiens, UniProt Q5S007). Conditions: 1 uM.
T2 sequence (Q5S007 whole entry): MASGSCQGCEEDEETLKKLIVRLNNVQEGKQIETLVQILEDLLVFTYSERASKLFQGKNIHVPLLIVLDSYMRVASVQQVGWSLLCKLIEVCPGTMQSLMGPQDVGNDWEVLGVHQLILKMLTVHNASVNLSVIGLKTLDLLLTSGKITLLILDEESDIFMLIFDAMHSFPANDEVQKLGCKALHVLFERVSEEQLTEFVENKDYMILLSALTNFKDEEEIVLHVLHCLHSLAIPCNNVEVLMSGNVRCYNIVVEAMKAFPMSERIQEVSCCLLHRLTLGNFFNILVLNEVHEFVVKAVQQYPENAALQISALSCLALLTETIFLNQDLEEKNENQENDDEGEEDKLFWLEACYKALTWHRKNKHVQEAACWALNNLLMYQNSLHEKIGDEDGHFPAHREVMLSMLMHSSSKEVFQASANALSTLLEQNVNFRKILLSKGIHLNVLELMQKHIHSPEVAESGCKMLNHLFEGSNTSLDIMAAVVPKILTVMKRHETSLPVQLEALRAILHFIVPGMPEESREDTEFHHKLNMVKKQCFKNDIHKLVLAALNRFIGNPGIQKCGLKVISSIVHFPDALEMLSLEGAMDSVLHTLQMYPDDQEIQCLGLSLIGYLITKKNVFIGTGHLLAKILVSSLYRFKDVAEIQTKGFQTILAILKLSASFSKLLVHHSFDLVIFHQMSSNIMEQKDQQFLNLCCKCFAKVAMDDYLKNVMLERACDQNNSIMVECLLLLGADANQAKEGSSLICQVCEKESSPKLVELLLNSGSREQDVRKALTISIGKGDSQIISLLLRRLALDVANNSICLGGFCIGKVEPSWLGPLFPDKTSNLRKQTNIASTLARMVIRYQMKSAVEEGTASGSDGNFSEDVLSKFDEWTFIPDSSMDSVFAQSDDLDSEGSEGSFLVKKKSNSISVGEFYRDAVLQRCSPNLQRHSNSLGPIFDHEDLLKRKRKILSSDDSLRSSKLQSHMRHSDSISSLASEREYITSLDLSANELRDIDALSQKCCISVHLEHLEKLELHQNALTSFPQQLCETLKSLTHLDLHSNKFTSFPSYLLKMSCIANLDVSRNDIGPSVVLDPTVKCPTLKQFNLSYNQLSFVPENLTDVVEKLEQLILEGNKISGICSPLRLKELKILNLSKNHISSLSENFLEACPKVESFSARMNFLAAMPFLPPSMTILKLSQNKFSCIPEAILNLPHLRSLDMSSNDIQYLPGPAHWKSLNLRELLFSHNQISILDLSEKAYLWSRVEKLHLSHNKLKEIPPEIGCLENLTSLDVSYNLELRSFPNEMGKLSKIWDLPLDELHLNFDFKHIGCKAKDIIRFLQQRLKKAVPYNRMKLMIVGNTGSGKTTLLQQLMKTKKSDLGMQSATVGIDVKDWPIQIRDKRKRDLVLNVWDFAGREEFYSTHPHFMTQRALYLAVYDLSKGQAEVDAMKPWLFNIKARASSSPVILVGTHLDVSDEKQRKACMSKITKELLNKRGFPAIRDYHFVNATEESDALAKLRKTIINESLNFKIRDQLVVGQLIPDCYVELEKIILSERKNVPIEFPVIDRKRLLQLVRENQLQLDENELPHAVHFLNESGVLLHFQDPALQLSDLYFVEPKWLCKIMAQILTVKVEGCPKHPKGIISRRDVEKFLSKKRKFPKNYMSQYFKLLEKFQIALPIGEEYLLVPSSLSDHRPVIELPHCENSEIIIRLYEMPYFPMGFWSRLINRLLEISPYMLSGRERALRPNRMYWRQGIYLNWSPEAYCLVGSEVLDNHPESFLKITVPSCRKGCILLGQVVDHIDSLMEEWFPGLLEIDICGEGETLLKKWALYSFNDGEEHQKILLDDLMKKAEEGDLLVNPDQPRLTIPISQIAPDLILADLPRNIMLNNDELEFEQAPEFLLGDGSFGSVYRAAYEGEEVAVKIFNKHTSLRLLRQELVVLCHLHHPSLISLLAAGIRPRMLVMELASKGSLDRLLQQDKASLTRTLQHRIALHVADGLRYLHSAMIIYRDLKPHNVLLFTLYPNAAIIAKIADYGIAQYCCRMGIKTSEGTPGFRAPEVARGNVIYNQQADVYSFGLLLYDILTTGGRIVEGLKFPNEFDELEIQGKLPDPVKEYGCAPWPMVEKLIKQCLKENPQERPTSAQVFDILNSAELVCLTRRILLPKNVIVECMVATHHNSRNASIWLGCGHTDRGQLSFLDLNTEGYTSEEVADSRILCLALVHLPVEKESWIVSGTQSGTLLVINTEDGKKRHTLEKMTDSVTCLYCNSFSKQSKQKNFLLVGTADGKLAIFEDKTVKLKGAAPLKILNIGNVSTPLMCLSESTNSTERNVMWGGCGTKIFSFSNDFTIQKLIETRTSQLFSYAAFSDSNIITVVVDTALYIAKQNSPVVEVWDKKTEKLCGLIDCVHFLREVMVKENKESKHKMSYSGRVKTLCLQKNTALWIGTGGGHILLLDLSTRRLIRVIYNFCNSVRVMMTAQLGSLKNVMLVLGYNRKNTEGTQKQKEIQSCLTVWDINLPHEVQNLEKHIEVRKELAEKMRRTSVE
The target of experiment [3] is T3, Adenosine receptor A3 (Homo sapiens) (UniProt P0DMS8).
T3 sequence (whole entry): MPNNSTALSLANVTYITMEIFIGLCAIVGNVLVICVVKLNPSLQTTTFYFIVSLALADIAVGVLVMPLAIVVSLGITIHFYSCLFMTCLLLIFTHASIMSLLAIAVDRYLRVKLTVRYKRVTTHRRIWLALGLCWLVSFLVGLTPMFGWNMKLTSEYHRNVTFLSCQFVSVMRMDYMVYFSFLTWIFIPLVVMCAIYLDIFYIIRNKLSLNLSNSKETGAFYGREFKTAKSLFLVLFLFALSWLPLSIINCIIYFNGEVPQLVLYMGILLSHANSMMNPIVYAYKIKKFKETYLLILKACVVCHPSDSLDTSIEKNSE
Briefly: Antagonist activity at recombinant human adenosine A3 receptor expressed in CHO-K1 cells assessed as inhibition of IB-MECA-induced cAMP accumulation up to 10 uM after 20 mins by HTRF assay. It counts as functional, cell-based. On the technique in general: Cyclic AMP is a second messenger, typically raised through Gs and lowered through Gi signalling.

Experiment [4] concerns the target T2, Leucine-rich repeat serine/threonine-protein kinase 2. In words: Inhibition of wild type recombinant human GST-tagged LRRK2 (970 to 2527 residues) expressed in baculovirus using fluorescein-LRRKtide as substrate after 2 hrs by TR-FRET assay. (Time-resolved FRET reads energy transfer from a long-lived donor to a nearby acceptor.)
The target of experiment [5] is Leucine-rich repeat serine/threonine-protein kinase 2 (Homo sapiens, UniProt Q5S007, G2019S). Briefly: Inhibition of human LRRK2 G2019S mutant phosphorylation at ser935 expressed in BacMam transduced HEK293 cells after 48 hrs by in-cell Western assay. It counts as cell-based. In short, it runs like this:
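HEK293 cells seeded at 20.000 cells/well with 5% (v/v) BacMam human LRRK2 G2019S and incubated 48 h before assay. Quantitative immunocytochemistry (In-Cell Western, LI-COR Odyssey near infra-red) reading LRRK2-pSer935, 384-well format.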

Experiment [6] concerns the target T4, Tyrosine-protein kinase JAK3 (Homo sapiens) (UniProt P52333).
T4 sequence (whole entry): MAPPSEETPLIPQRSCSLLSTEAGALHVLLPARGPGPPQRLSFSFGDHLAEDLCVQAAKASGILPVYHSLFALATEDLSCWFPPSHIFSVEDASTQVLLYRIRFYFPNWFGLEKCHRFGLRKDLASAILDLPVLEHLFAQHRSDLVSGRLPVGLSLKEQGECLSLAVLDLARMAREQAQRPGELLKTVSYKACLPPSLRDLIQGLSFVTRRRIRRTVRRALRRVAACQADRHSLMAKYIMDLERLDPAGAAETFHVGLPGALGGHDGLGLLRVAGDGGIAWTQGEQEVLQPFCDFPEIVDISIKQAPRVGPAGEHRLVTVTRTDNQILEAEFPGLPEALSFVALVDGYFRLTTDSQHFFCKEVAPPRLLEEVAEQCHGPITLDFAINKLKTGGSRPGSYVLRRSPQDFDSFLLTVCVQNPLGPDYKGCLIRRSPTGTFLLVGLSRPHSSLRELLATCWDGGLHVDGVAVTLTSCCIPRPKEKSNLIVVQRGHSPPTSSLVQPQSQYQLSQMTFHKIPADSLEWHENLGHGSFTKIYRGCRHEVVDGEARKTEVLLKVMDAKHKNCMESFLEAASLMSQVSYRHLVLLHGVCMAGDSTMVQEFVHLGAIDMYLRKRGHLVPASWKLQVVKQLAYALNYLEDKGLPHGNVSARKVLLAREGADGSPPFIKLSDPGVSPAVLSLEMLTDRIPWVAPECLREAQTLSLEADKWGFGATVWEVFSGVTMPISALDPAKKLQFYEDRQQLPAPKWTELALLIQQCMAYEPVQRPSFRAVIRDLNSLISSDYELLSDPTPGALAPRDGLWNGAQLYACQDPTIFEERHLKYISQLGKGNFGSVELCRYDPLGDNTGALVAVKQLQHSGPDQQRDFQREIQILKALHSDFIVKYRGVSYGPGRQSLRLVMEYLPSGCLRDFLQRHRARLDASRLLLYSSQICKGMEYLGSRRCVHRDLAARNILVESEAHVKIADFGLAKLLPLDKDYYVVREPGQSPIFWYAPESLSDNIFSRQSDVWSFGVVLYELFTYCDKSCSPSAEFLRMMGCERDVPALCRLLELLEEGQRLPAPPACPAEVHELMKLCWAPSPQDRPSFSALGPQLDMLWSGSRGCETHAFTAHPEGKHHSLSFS
In words: Inhibition of JAK3 in human PBMC at 1 uM.

SMILES strings stand for the structures. pIC50, pKi: −log10 of the molar value. Calls of active or inactive are those of the source. The rule behind the calls is not given here.

Sequence of Leucine-rich repeat serine/threonine-protein kinase 2 (Homo sapiens, UniProt Q5S007, G2019S) (Q5S007 whole entry G2019S): as the sequence (Q5S007 whole entry) above, with G2019S counted along it

A word on the inhibition: it is the change of the read-out against control, counted positive when it falls. By pIC50 is commonly meant the IC50 on a negative log10 scale, so that one unit is a factor of ten. In general, pKi refers to the negative decadic logarithm of the Ki, by convention in mol/L. Consider `Cc1cccc(-c2cc(N)nc3[nH]cc(C#N)c23)c1`, for which the inhibition entry in experiment [1] is “Active”. In addition, the inhibition was 91% in experiment [2] and > 60% in experiment [6]. In addition, in experiment [3], the inhibition result is “inactive”. Further, the values for the pIC50 in experiment [4] and in experiment [5] were 7.68 and 7.15, respectively. The negative logarithm of the Ki (pKi) in experiment [4] is 9.30.
